Published values gathered from unrelated publications.
Each line is one published result; the experiments were not run side by side.
Target: Carbonic anhydrase 2 (CA2, Homo sapiens, UniProt P00918)
Read-out: enzyme activity
Action: inhibitor
Method: absorbance

| SMILES | pH | IC50 |
| --- | --- | --- |
| CC1=C(/C=C/C(C)=C/C=C/C(C)=C\C(=O)O)C(C)(C)CCC1 | pH 7.4 | 10900 nM |
| OC1CCN(c2ccc(/C=N/NC(=S)NCCc3ccccc3)cc2)CC1 | – | 641 nM |
| NS(=O)(=O)c1ccc(-c2ccc(Nc3ccc(F)c(Cl)c3)cc2)cc1 | – | 380 nM |
| NS(=O)(=O)c1cccc(Nc2nc(-c3cc4cc(Br)ccc4oc3=O)cs2)c1 | – | 680 nM |
| Cc1cccc(C)c1NC(=S)N/N=C/c1ccc(N2CCC(O)CC2)cc1 | – | 424 nM |
| C[C@H]1c2cccc(O)c2C(=O)C2=C(O)[C@]3(O)C(=O)C(C(N)=O)=C(O)[C@@H](N(C)C)[C@@H]3[C@@H](O)[C@@H]21 | pH 7.4 | 14200 nM |
| CN1CCN(c2nc(-c3cc4cc(Br)ccc4oc3=O)cs2)CC1 | – | 4120 nM |
| NS(=O)(=O)c1ccc(-c2ccc(Nc3ccc(Cl)cc3)cc2)cc1 | – | 2110 nM |
| OC1CCN(c2ccc(/C=N/NC(=S)NC3CCCCC3)cc2)CC1 | – | 465 nM |
| CS(=O)(=O)Nc1ccc(Nc2nc(-c3cc4cc(Br)ccc4oc3=O)cs2)cc1Oc1ccccc1 | – | 380 nM |
| OCCOCCN1CCN(C(c2ccccc2)c2ccc(Cl)cc2)CC1 (centres unmarked) | pH 7.4 | 18200 nM |
